Data set [1] can be described thus: Antiproliferative activity against human A2780S cells after 48 hrs by MTT assay. The class given is functional, cell-based. The settings on record: A2780, 48 h. The method, boiled down:
(§1)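 HCT116, HepG2, SMMC-7721, SK-OV-3 and A2780s grown in DMEM; A549 and MCF-7 in RPMI-1640; all with 10% FBS and penicillin/streptomycin at 37 °C, 5% CO2. Log-phase cells at 40,000-50,000 cells/mL treated with graded concentrations for 48 h. MTT 3 h, DMSO solubilization, A570. IC50 from percent growth versus untreated control; mean ± SEM of ≥3 independent dose-response experiments.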
In general terms: Tetrazolium assays rely on reduction of a dye to a coloured formazan, in cell work by metabolically active cells.

For the next data set, the system named is SK-OV-3. The data set can be described thus: Antiproliferative activity against human SKOV3 cells after 48 hrs by MTT assay. The class given is functional, cell-based. The conditions noted are these: SK-OV-3, 48 h. A digest of the protocol: as §1
The test system of another data set is HepG2. The data set can be described thus: Antiproliferative activity against human HepG2 cells after 48 hrs by MTT assay. Type of data set: functional, cell-based. The conditions noted are these: HepG2, 48 h. A digest of the protocol:
as §1

Data set [2] can be described thus: Antiproliferative activity against human […] cells after 48 hrs by MTT assay. The class given is functional, cell-based. A digest of the protocol: as §1
In data set [3] the test system is HCT-116. Kind of data set: Antiproliferative activity against human HCT116 cells after 48 hrs by MTT assay. The class given is functional, cell-based. The conditions noted are these: HCT-116, 48 h. A digest of the protocol:
as §1

The nature of data set [4]: Inhibition of pig microtubule polymerization after 30 mins by turbidimetric assay. Further details: species or system Sus scrofa. A digest of the protocol:
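Porcine-brain MAP-rich tubulin at 3 mg/mL preincubated 30 min at 4 °C in 0.1 M PIPES pH 6.9, 2 mM MgCl2, 0.5 mM EGTA. Compounds added 2 min before the run, then 1 mM GTP. Turbidity followed kinetically at 340 nm at 37 °C; assembly IC50 derived by Hamel's method.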

For data set [5], the system named is NCI-H1975. Kind of data set: Resistance ratio, ratio of IC50 for human gefitinib-resistant NCI-H1975 cells to IC50 for human HCC827 cells. Type of data set: functional.
The subject of data set [6] is A549. Kind of data set: Antiproliferative activity against human A549 cells after 48 hrs by MTT assay. Type of data set: functional, cell-based. The settings on record: A549, 48 h. The method, boiled down:
as §1

Data set [7] concerns MCF7. The data set can be described thus: Antiproliferative activity against human MCF7 cells after 48 hrs by MTT assay. The class given is functional, cell-based. The settings on record: MCF7, 48 h. The method, boiled down:
as §1

Data set [8] is described as follows: Antiproliferative activity against human HCC827 cells after 48 hrs by MTT assay. The class given is functional, cell-based. The settings on record: HCC827, 48 h.
The test system of data set [9] is MCF7. Kind of data set: Resistance ratio, ratio of IC50 for human doxorubicin-resistant MCF7 cells to IC50 for human MCF7 cells. The class given is functional. The method, boiled down: (§2)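 MTT assay: log-phase cells at 40,000-50,000 cells/mL in RPMI-1640 with 10% FBS, exposed to graded concentrations for 48 h, then MTT 3 h, DMSO solubilization, absorbance at 570 nm. IC50 from growth versus untreated control, at least three independent experiments. Ratio = resistant-line IC50 / parental-line IC50.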

In another data set the target is Tubulin (Homo sapiens) (UniProt P68371+Q9H4B7+P0DPH7+P68366+Q13509+Q71U36+P04350+Q3ZCM7+P07437+P68363+Q9BQE3+Q6PEY2+Q13885+Q9BVA1+Q9BUF5). Kind of data set: Binding affinity to tubulin in human HepG2 cells at 5 uM after 4 hrs by EBI competition assay. The class given is cell-based. A digest of the protocol: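 HepG2 cells seeded at 500,000 cells/well, allowed to adhere, then treated with compound for 4 h. EBI added at 100 µM for 1.5 h. Cell extracts (about 20 µg protein) run on 10% SDS-PAGE, blotted to PVDF, probed with anti-β-tubulin, detected by ECL with GAPDH as loading control. Read-out is loss of the faster-migrating β-tubulin–EBI adduct band.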

Data set [10] deals with NCI-H1975. The data set can be described thus: Antiproliferative activity against human gefitinib-resistant NCI-H1975 cells after 48 hrs by MTT assay. Type of data set: functional, cell-based. The settings on record: NCI-H1975, 48 h.
Data set [11] has as its system A549. Kind of data set: Resistance ratio, ratio of IC50 for human taxol-resistant A549 cells to IC50 for human A549 cells. The class given is functional. A digest of the protocol:
as §2

Data set [12] is described as follows: Antiproliferative activity against human doxorubicin-resistant MCF7 cells after 48 hrs by MTT assay. The class given is functional, cell-based. The conditions noted are these: MCF7, 48 h. A digest of the protocol:
(§3)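 MCF-7/ADR (doxorubicin-resistant) and A549/T (taxol-resistant) cells in RPMI-1640 with 10% FBS and penicillin/streptomycin. Log-phase cells at 40,000-50,000 cells/mL exposed to graded concentrations for 48 h. MTT 3 h, DMSO solubilization, absorbance 570 nm. IC50 from percent growth versus untreated control; mean ± SEM of ≥3 independent experiments.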

Data set [13] relates to A549. The data set can be described thus: Antiproliferative activity against human taxol-resistant A549 cells after 48 hrs by MTT assay. Type of data set: functional, cell-based. The conditions noted are these: A549, 48 h. A digest of the protocol: as §3
Data set [14] deals with Mus musculus. Kind of data set: Toxicity in Balb/c athymic nude mouse xenografted with human SKOV3 cells assessed as loss in body weight at 10 mg/kg, ip administered daily. Type of data set: organism-based, SK-OV-3. The conditions noted are these: in vivo. A digest of the protocol: (§4)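 Female Balb/C athymic nude mice, 5-6 weeks old, bearing s.c. right-flank xenografts (cells in HBSS). Once tumors averaged 100 mm3, animals were randomized into groups of 6 and dosed i.p. once daily. Body weight was recorded every two days during treatment.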
For orientation: Xenograft models place foreign cells or tissue in a host animal.

Data set [15] deals with Mus musculus. Kind of data set: Toxicity in Balb/c athymic nude mouse xenografted with human HCT116 cells assessed as loss in body weight at 10 mg/kg, ip administered daily. The class given is organism-based, HCT-116. The settings on record: in vivo. The method, boiled down:
as §4

For data set [16], the system named is HCT-116. Kind of data set: Antitumor activity against human HCT116 cells xenografted in Balb/c athymic nude mouse assessed as tumor growth inhibition at 10 mg/kg, ip administered daily after 42 days. Type of data set: functional. The settings on record: HCT-116, ip, 1008 h, read-out: TGI. A digest of the protocol:
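Female Balb/C athymic nude mice, 5-6 weeks old, given s.c. tumor cells in HBSS into the right flank. Once tumors averaged 100 mm3, animals were randomized into groups of 6 and given daily i.p. injections. Tumor volume (π/6 × length × width²) was measured every two days. Inhibition = (1 − treated/control tumor weight) × 100%, taken at day 42.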

Consider 12 molecules from ChEMBL document CHEMBL3596186, “Synthesis and biological evaluation of diarylthiazole derivatives as antimitotic and antivascular agents with potent antitumor activity” (Bioorg Med Chem, 2015).

Structures are written as SMILES. Active and inactive are the calls of the source. The rule behind the calls is not given here.

For `CCOc1ccc(-c2nc(NC(=O)CC)sc2-c2cc(OC)c(OC)c(OC)c2)cc1`, the IC50 was 0.0051 µM in data set [1]; 0.0604 µM in the data set with SK-OV-3; 0.0406 µM with HepG2; 0.0108 µM in data set [2]; 0.0505 µM in the data set with HCT-116 [3]; more than 10 µM in data set [4].
On to `CCNC(=O)Nc1nc(-c2ccc(OCC)cc2)c(-c2cc(OC)c(OC)c(OC)c2)s1`, for which the “Ratio IC50” value in the data set with NCI-H1975 [5] came to 0.35; in the data set on MCF7 [9], 1.7; with A549 [11] it was 0.64. Also, the IC50 in the data set with A549 [6] is 0.103 µM; in the data set with MCF7 [7], 0.417 µM; in data set [8], 0.623 µM; in [1] it was 0.0013 µM; with SK-OV-3, 0.0292 µM; in the data set with HepG2, 0.0307 µM. For the same molecule, the IC50 in [2] came to 0.0106 µM; in the data set on HCT-116 [3] it was 0.0221 µM; with NCI-H1975 [10], 0.22 µM; in data set [4], 3.9 µM; in data set [12], 0.727 µM; with A549 [13] it was 0.14 µM. The outcome on Tubulin (Homo sapiens) was inactive.
`COc1cccc2c1C(=O)c1c(O)c3c(c(O)c1C2=O)C[C@@](O)(C(=O)CO)C[C@@H]3O[C@H]1C[C@H](N)[C@H](O)[C@H](C)O1` [DOXORUBICIN]: the IC50 in data set [12] turned out to be 5.3 µM. That is a single-digit micromolar value.
Consider `COc1ccc(/C=C\c2cc(OC)c(OC)c(OC)c2)cc1O` [COMBRETASTATIN A4], for which, in data set [4], the IC50 is 5.91 µM.
Regarding `CCCC(=O)Nc1nc(-c2ccc(OCC)cc2)c(-c2cc(OC)c(OC)c(OC)c2)s1`, the half-inhibitory concentration (IC50) in data set [1] was 0.018 µM; in the data set with SK-OV-3, 0.105 µM; in the data set on HepG2, 0.0768 µM; in data set [2], 0.011 µM; with HCT-116 [3], 0.018 µM; in [4] it was 9.04 µM. Besides, the outcome on Tubulin (Homo sapiens) was inactive.
With `O=c1[nH]cc(F)c(=O)[nH]1` [FLUOROURACIL], the Activity entry in the data set with Mus musculus [14] and with Mus musculus [15] was “Toxic” each time. For the same molecule, the inhibition in vivo at 10 mg/kg in the data set with HCT-116 [16] amounted to 37.3%.
Regarding `CCOc1ccc(-c2nc(C=O)sc2-c2cc(OC)c(OC)c(OC)c2)cc1`, the IC50 in data set [1] was 0.104 µM; with SK-OV-3 it was 0.009 µM; with HepG2 it was 0.05 µM; in data set [2], 0.106 µM; in the data set with HCT-116 [3] it was 0.048 µM; in data set [4], more than 10 µM.
As for `CCOc1ccc(-c2nc(NS(=O)(=O)c3ccc([N+](=O)[O-])cc3OC)sc2-c2cc(OC)c(OC)c(OC)c2)cc1`, the IC50 (in data set [1]; with SK-OV-3; in the data set with HepG2; in [2]; in the data set with HCT-116 [3]) was more than 5 µM throughout.
`COc1cc2c(c(OC)c1OC)-c1ccc(OC)c(=O)cc1[C@@H](NC(C)=O)CC2` [COLCHICINE] registered an IC50 in [4] of 5.02 µM.
As to `CCOc1ccc(-c2nc(N(Cc3ccccc3)Cc3ccccc3)sc2-c2cc(OC)c(OC)c(OC)c2)cc1`, the IC50 (in data set [1]; in the data set with SK-OV-3; in the data set with HepG2; in [2]; in the data set with HCT-116 [3]) was more than 5 µM each time.
`CCOc1ccc(-c2nc(C)sc2-c2cc(OC)c(OC)c(OC)c2)cc1`: the IC50 in [1] is 0.106 µM; in the data set with SK-OV-3 it was 0.068 µM; in the data set with HepG2 it was 0.368 µM; in data set [2], 0.126 µM; with HCT-116 [3], 0.064 µM; in [4] it was more than 10 µM.
Turning to `CCOc1ccc(-c2ncsc2-c2cc(OC)c(OC)c(OC)c2)cc1`, the entries for the “Ratio IC50” value with NCI-H1975 [5], in the data set on MCF7 [9] and in the data set on A549 [11] were 2.38, 1.3 and 0.45, respectively. In addition, the IC50 is 0.696 µM with A549 [6]; 1.16 µM in the data set on MCF7 [7]; 0.469 µM in data set [8]; 0.086 µM in data set [1]; 0.01 µM with SK-OV-3; 0.065 µM with HepG2. Moreover, the IC50 in [2] is 0.128 µM; in the data set on HCT-116 [3], 0.062 µM; in the data set with NCI-H1975 [10], 1.11 µM; in [4] it was 3.55 µM; in [12] it was 1.56 µM; in the data set with A549 [13], 0.425 µM. Moreover, at Tubulin (Homo sapiens), the result was inactive.

The term IC50 denotes the concentration at which inhibition is half-maximal.
